Laboratory results published in ChEMBL document CHEMBL1131501, “Cytotoxic activities of Mannich bases of chalcones and related compounds” (J Med Chem, 1998).

How the values were obtained:
Type in all cases: functional, cell-based
P388 = assay: Inhibition of proliferation of murine P388 cells; details: Mus musculus
L1210 = assay: Concentration required to inhibit 50% growth of L1210 leukemia cells; details: Mus musculus
Homo sapiens [1] = species: Homo sapiens; assay: Concentration required to inhibit 50% growth of human Molt 4/C8 T-lymphocyte cells; details: Molt4/C8
Homo sapiens [2] = species: Homo sapiens; assay: Concentration required to inhibit 50% growth of Human CEM T-lymphocytes cells; details: CCRF-CEM
Tumor Cell line = assay: Evaluation for cytotoxicity to human tumor cell lines.
Summary of the method: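 Panel of about 55-60 human tumor lines (leukemia, melanoma, non-small cell lung, colon, CNS, ovarian, renal, prostate, breast) exposed to 10⁻⁸ to 10⁻⁴ M. Growth inhibition was read as intact-cell recovery relative to vehicle control after 48 h.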

Compound	IC50 (P388) [µM]	IC50 (L1210) [µM]	IC50 (Homo sapiens [1]) [µM]	IC50 (Homo sapiens [2]) [µM]	IC50 (Tumor Cell line) [µM]
CN(C)Cc1cc(C(=O)/C=C/c2ccccc2)cc(CN(C)C)c1O	29.6	17.7	20.7	19.6	21.9
COc1ccc(/C=C/C(=O)c2ccc(O)cc2)cc1	8.7	32.2	27.9	5.9	
COc1ccc(/C=C/C(=O)c2ccc(OC(=O)/C=C/c3ccccc3)cc2)cc1	10.2	39.5	27.9	10.8	
O=C(/C=C/c1ccc(/C=C/C(=O)c2ccc(O)cc2)cc1)c1ccc(O)cc1	0.564	395	30.3	78.6	93.3
O=C(/C=C/c1ccc(O)cc1)c1ccc(Cl)c(Cl)c1	8.53	33.8	10.8	20	
O=C(/C=C/C=C/c1ccccc1)c1ccc(O)cc1	8.83	33.8	30.8	10	
O=C(/C=C/c1ccccc1)Oc1ccc(C(=O)/C=C/c2ccc(Cl)cc2)cc1	3.82	265	220	45.3	
CN(C)Cc1cc(C(=O)/C=C/c2c(F)cccc2Cl)cc(CN(C)C)c1O		8.29	7.92	7.74	9.12
CN(C)Cc1cc(C(=O)/C=C/c2ccc(O)cc2)cc(CN(C)C)c1O	> 50	54	44.3	39.1	39.8
CN(C)Cc1cc(C(=O)/C=C/c2ccc(Cl)cc2)cc(CN(C)C)c1O	13.7	8.33	8.41	6.48	10
CN(C)Cc1cc(C(=O)/C=C/c2ccc(Cl)cc2Cl)cc(CN(C)C)c1O	5.44	5.28	5.74	4.87	3.09
CN(C)Cc1cc(C(=O)/C=C/c2ccc(/C=C/C(=O)c3cc(CN(C)C)c(O)c(CN(C)C)c3)cc2)cc(CN(C)C)c1O					26.9
N[C@@H](Cc1ccc(N(CCCl)CCCl)cc1)C(=O)O					26.3
O=C(/C=C/c1ccccc1)c1ccccc1 [CHALCONE]	9.63	41.4	12.7	12.5	8.32
CN(C)Cc1cc(/C=C/C(=O)c2ccc(Br)cc2)cc(CN(C)C)c1O	15.1	32.3	39.2	21.9	
COc1ccc(/C=C/C(=O)c2cc(CN(C)C)c(O)c(CN(C)C)c2)cc1	44.1	25.8	25.3	14.8	29.5
O=C(/C=C/c1ccc([N+](=O)[O-])cc1)c1ccc(O)cc1	13.1	7.32	5.94	2.23	
O=C(/C=C/c1ccccc1Cl)c1ccc(O)cc1	6.85	24.5	18.2	13.9	
O=C(/C=C/c1ccc(Cl)c(Cl)c1)c1ccc(O)cc1	11.7	13.1	5.66	1.71	
O=C(/C=C/c1c(Cl)cccc1Cl)c1ccc(O)cc1	3.17	5.15	5.15	1.36	
CN(C)Cc1cc(C(=O)/C=C/c2ccccc2Cl)cc(CN(C)C)c1O	13.2	6.84	7.13	8.08	9.55
CN(C)Cc1cc(C(=O)/C=C/c2ccc([N+](=O)[O-])cc2)cc(CN(C)C)c1O	17.7	8.73	4.82	1.75	8.91
CN(C)Cc1cc(/C=C/C(=O)c2ccccc2)cc(CN(C)C)c1O	> 50	108	98	22.1	
CN(C)Cc1cc(C(=O)/C=C/c2cc(F)ccc2F)cc(CN(C)C)c1O	8.86	15.9	15.4	2.91	
CN(C)Cc1cc(C(=O)/C=C/c2ccc(C(F)(F)F)cc2)cc(CN(C)C)c1O	3.67	8.14	8.3	1.56	
O=C(/C=C/c1ccc(F)cc1)c1ccc(O)cc1	8.55	15.7	16.1	3.3	

Continued by falling IC50 (L1210), values first:

IC50 (P388) [µM]	IC50 (L1210) [µM]	Compound	IC50 (Homo sapiens [1]) [µM]	IC50 (Homo sapiens [2]) [µM]	IC50 (Tumor Cell line) [µM]
4.62	46.5	O=C(/C=C/c1ccccc1)Oc1ccc(C(=O)/C=C/c2ccccc2)cc1	39.2	13.2	
30.8	40.1	Cc1ccc(/C=C/C(=O)c2cc(CN(C)C)c(O)c(CN(C)C)c2)cc1	40.2	35.2	17.8
14.3	37.9	O=C(/C=C/c1ccc(O)cc1)c1ccccc1 [4-HYDROXYCHALCONE]	8.58	9.31	
7.89	25.2	O=C(/C=C/c1ccc(Cl)cc1Cl)c1ccc(O)cc1	13.9	10.2	
5.51	24.7	Cc1ccc(/C=C/C(=O)c2ccc(O)cc2)cc1	25.4	11.3	
3.12	23.5	O=C(/C=C/c1ccccc1)c1ccc(O)cc1 [4'-HYDROXYCHALCONE]	13.1	14.7	
2.82	21.2	O=C(/C=C/c1cccc(Cl)c1)c1ccc(O)cc1	6.8	5.4	
26.9	16.9	CN(C)Cc1cc(C(=O)/C=C/c2ccc(F)cc2)cc(CN(C)C)c1O	17.2	13.8	20
10.3	15.7	O=C(/C=C/c1ccccc1)c1cc(CN2CCOCC2)c(O)c(CN2CCOCC2)c1	17.2	6.11	14.5
16.6	13.2	O=C(/C=C/c1ccc(Br)cc1)c1ccc(O)cc1	6.07	1.98	
2.49	13	O=C(/C=C/c1ccc(C(F)(F)F)cc1)c1ccc(O)cc1	6.33	1.88	
0.864	12.2	O=C(/C=C/c1cc(F)ccc1F)c1ccc(O)cc1	7.88	3.57	
5.45	9.32	CN(C)Cc1cc(/C=C/C(=O)c2ccc(Cl)c(Cl)c2)cc(CN(C)C)c1O	12.4	10.4	
3.67	9.07	O=C(/C=C/c1ccc(Cl)cc1)c1ccc(O)cc1	6.91	3.47	
10.9	7.09	CN(C)Cc1cc(C(=O)/C=C/c2ccc(Br)cc2)cc(CN(C)C)c1O	8.42	4.78	6.31
8.66	5.96	CN(C)Cc1cc(C(=O)/C=C/c2cccc(Cl)c2)cc(CN(C)C)c1O	5.75	2.68	4.68
5.92	3.83	CN(C)Cc1cc(C(=O)/C=C/c2c(Cl)cccc2Cl)cc(CN(C)C)c1O	5.38	4.33	5.88
5.09	2.49	CN(C)Cc1cc(C(=O)/C=C/c2ccc(Cl)c(Cl)c2)cc(CN(C)C)c1O	6.99	2.48	2.35
